System: Fibroblast
Assay: Multiplex assay against human fibroblast
Assay type: toxicity, cell-based
Outline: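 Cells were classed with CellPathfinder machine-learning gating, first as Hoechst high-intensity objects or normal cells, then (normal cells) as healthy, pyknosed or fragmented nuclei, and finally (pyknosed cells) as mitotic or apoptotic. Staining of live cells at seeding used Hoechst33342, BioTracker Green Microtubule Cytoskeleton Dye, MitoTracker Red and Annexin V Alexa Fluor 680, with imaging on a CQ1 microscope at 37°C and 5% CO2 after compound addition. Tubulin, mitochondrial-mass and membrane-permeability phenotypes are per cents of healthy-nucleus cells.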

[1] = 12 h, 1 µM, compound concentration 1 uM, replicate 1
[2] = 12 h, 1 µM, compound concentration 1 uM, replicate 2
[3] = 12 h, 10 µM, compound concentration 10 uM, replicate 1
[4] = 12 h, 10 µM, compound concentration 10 uM, replicate 2
[5] = 24 h, 1 µM, compound concentration 1 uM, replicate 1
[6] = 24 h, 1 µM, compound concentration 1 uM, replicate 2
[7] = 24 h, 10 µM, compound concentration 10 uM, replicate 1
[8] = 24 h, 10 µM, compound concentration 10 uM, replicate 2
[9] = 48 h, 1 µM, compound concentration 1 uM, replicate 1
[10] = 48 h, 1 µM, compound concentration 1 uM, replicate 2
[11] = 48 h, 10 µM, compound concentration 10 uM, replicate 1
[12] = 48 h, 10 µM, compound concentration 10 uM, replicate 2

O=C(NCC(=O)N1CC[C@H](N[C@H]2CC[C@@](O)(c3ccc(-c4ncccn4)cn3)CC2)C1)c1cccc(C(F)(F)F)c1 [PF-4136309]
Population Apoptotic (%) [1]: 53% | Population Fragmented Nuclei (%) [1]: 13% | Population Healthy Nuclei (%) [1]: 63% | Population Hoechst High Intensity Objects (%) [1]: 2% | Population Membrane Permeable-Phenotype (%) [1]: 1% | Population Mitochondria Different-Phenotype (%) [1]: 4% | Population Mitotic Cells (%) [1]: 46% | Population Normal (%) [1]: 97% | Population Pyknosed Nuclei (%) [1]: 23% | Population Tubulin-Different-Phenotype (%) [1]: 28% | Total Cell Count [1]: 142 | Population Apoptotic (%) [2]: 22% | Population Fragmented Nuclei (%) [2]: 25% | Population Healthy Nuclei (%) [2]: 52% | Population Hoechst High Intensity Objects (%) [2]: 5% | Population Membrane Permeable-Phenotype (%) [2]: 13% | Population Mitochondria Different-Phenotype (%) [2]: 7% | Population Mitotic Cells (%) [2]: 77% | Population Normal (%) [2]: 94% | Population Pyknosed Nuclei (%) [2]: 21% | Population Tubulin-Different-Phenotype (%) [2]: 60% | Total Cell Count [2]: 152 | Population Apoptotic (%) [3]: 60% | Population Fragmented Nuclei (%) [3]: 18% | Population Healthy Nuclei (%) [3]: 69% | Population Hoechst High Intensity Objects (%) [3]: 2% | Population Membrane Permeable-Phenotype (%) [3]: 0% | Population Mitochondria Different-Phenotype (%) [3]: 11% | Population Mitotic Cells (%) [3]: 40% | Population Normal (%) [3]: 97% | Population Pyknosed Nuclei (%) [3]: 12% | Population Tubulin-Different-Phenotype (%) [3]: 46% | Total Cell Count [3]: 210 | Population Apoptotic (%) [4]: 25% | Population Fragmented Nuclei (%) [4]: 24% | Population Healthy Nuclei (%) [4]: 52% | Population Hoechst High Intensity Objects (%) [4]: 5% | Population Membrane Permeable-Phenotype (%) [4]: 4% | Population Mitochondria Different-Phenotype (%) [4]: 6% | Population Mitotic Cells (%) [4]: 75% | Population Normal (%) [4]: 94% | Population Pyknosed Nuclei (%) [4]: 23% | Population Tubulin-Different-Phenotype (%) [4]: 44% | Total Cell Count [4]: 128 | Population Apoptotic (%) [5]: 61% | Population Fragmented Nuclei (%) [5]: 14% | Population Healthy Nuclei (%) [5]: 60% | Population Hoechst High Intensity Objects (%) [5]: 2% | Population Membrane Permeable-Phenotype (%) [5]: 1% | Population Mitochondria Different-Phenotype (%) [5]: 4% | Population Mitotic Cells (%) [5]: 38% | Population Normal (%) [5]: 97% | Population Pyknosed Nuclei (%) [5]: 25% | Population Tubulin-Different-Phenotype (%) [5]: 32% | Total Cell Count [5]: 139 | Population Apoptotic (%) [6]: 45% | Population Fragmented Nuclei (%) [6]: 33% | Population Healthy Nuclei (%) [6]: 52% | Population Hoechst High Intensity Objects (%) [6]: 4% | Population Membrane Permeable-Phenotype (%) [6]: 16% | Population Mitochondria Different-Phenotype (%) [6]: 1% | Population Mitotic Cells (%) [6]: 55% | Population Normal (%) [6]: 95% | Population Pyknosed Nuclei (%) [6]: 14% | Population Tubulin-Different-Phenotype (%) [6]: 52% | Total Cell Count [6]: 148 | Population Apoptotic (%) [7]: 36% | Population Fragmented Nuclei (%) [7]: 15% | Population Healthy Nuclei (%) [7]: 72% | Population Hoechst High Intensity Objects (%) [7]: 3% | Population Membrane Permeable-Phenotype (%) [7]: 0% | Population Mitochondria Different-Phenotype (%) [7]: 10% | Population Mitotic Cells (%) [7]: 63% | Population Normal (%) [7]: 96% | Population Pyknosed Nuclei (%) [7]: 11% | Population Tubulin-Different-Phenotype (%) [7]: 34% | Total Cell Count [7]: 203 | Population Apoptotic (%) [8]: 30% | Population Fragmented Nuclei (%) [8]: 29% | Population Healthy Nuclei (%) [8]: 48% | Population Hoechst High Intensity Objects (%) [8]: 2% | Population Membrane Permeable-Phenotype (%) [8]: 6% | Population Mitochondria Different-Phenotype (%) [8]: 4% | Population Mitotic Cells (%) [8]: 70% | Population Normal (%) [8]: 97% | Population Pyknosed Nuclei (%) [8]: 22% | Population Tubulin-Different-Phenotype (%) [8]: 52% | Total Cell Count [8]: 139 | Population Apoptotic (%) [9]: 58% | Population Fragmented Nuclei (%) [9]: 26% | Population Healthy Nuclei (%) [9]: 49% | Population Hoechst High Intensity Objects (%) [9]: 2% | Population Membrane Permeable-Phenotype (%) [9]: 2% | Population Mitochondria Different-Phenotype (%) [9]: 2% | Population Mitotic Cells (%) [9]: 41% | Population Normal (%) [9]: 97% | Population Pyknosed Nuclei (%) [9]: 24% | Population Tubulin-Different-Phenotype (%) [9]: 27% | Total Cell Count [9]: 149 | Population Apoptotic (%) [10]: 50% | Population Fragmented Nuclei (%) [10]: 36% | Population Hoechst High Intensity Objects (%) [10]: 4% | Population Membrane Permeable-Phenotype (%) [10]: 7% | Population Mitochondria Different-Phenotype (%) [10]: 4% | Population Mitotic Cells (%) [10]: 50% | Population Normal (%) [10]: 95% | Population Pyknosed Nuclei (%) [10]: 13% | Population Tubulin-Different-Phenotype (%) [10]: 46% | Total Cell Count [10]: 137 | Population Apoptotic (%) [11]: 47% | Population Fragmented Nuclei (%) [11]: 18% | Population Healthy Nuclei (%) [11]: 72% | Population Hoechst High Intensity Objects (%) [11]: 6% | Population Membrane Permeable-Phenotype (%) [11]: 0% | Population Mitochondria Different-Phenotype (%) [11]: 15% | Population Mitotic Cells (%) [11]: 52% | Population Normal (%) [11]: 93% | Population Pyknosed Nuclei (%) [11]: 9% | Population Tubulin-Different-Phenotype (%) [11]: 47% | Total Cell Count [11]: 195 | Population Apoptotic (%) [12]: 63% | Population Fragmented Nuclei (%) [12]: 31% | Population Healthy Nuclei (%) [12]: 52% | Population Membrane Permeable-Phenotype (%) [12]: 6% | Population Mitochondria Different-Phenotype (%) [12]: 6% | Population Mitotic Cells (%) [12]: 36% | Population Pyknosed Nuclei (%) [12]: 15% | Population Tubulin-Different-Phenotype (%) [12]: 54% | Total Cell Count [12]: 129

Reference: ChEMBL document CHEMBL5058577, “EUbOPEN Chemogenomics Library 2 (Multiplex)” (2022)
